# Source: ChEMBL document CHEMBL1799942, “Design, synthesis and antifungal activities of novel 1,2,4-triazole derivatives” (2011)
# Key:
# Assay type in all cases: functional
# [1] = system: Cryptococcus neoformans; assay: Antifungal activity against Cryptococcus neoformans ATCC BLS108 after 72 hrs by micro-broth dilution method; settings: ATCC BLS108, 72 h
# Outline: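 NCCLS M27-A2 microdilution on the ATCC BLS108 quality-control strain, tested in every assay. Compounds were taken up in DMSO, serially diluted in growth medium, inoculated and incubated at 35 °C. Growth was scored at 72 h. MIC80 is the first well with about 80% lower growth than the drug-free control well.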
# [2] = system: Candida parapsilosis; assay: Antifungal activity against Candida parapsilosis ATCC 0306392 by micro-broth dilution method; settings: Lodderomyces parapsilosis
# Outline: (§1)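 Micro-broth dilution per NCCLS M27-A2. The C. parapsilosis strain is the ATCC 0306392 quality-control standard tested in each assay; the C. tropicalis strain is a clinical isolate. Compounds were in DMSO, serially diluted in growth medium, inoculated and incubated at 35 °C. MIC80 is the first well with about 80% growth reduction relative to the drug-free well.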
# [3] = system: Trichophyton rubrum; assay: Antifungal activity against Trichophyton rubrum after 7 days by micro-broth dilution method; settings: 168 h
# Outline: (§2)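 Broth microdilution following the NCCLS yeast reference method (M27-A2), run on clinical isolates of filamentous fungi. Compounds were dissolved in DMSO, serially diluted in growth medium, inoculated and incubated at 35 °C. Growth was read at 7 days. MIC80 is the first well with about 80% less growth than the drug-free well.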
# [4] = system: Aspergillus fumigatus; assay: Antifungal activity against Aspergillus fumigatus after 7 days by micro-broth dilution method; settings: 168 h; outline: as §2
# [5] = system: Candida albicans; assay: Antifungal activity against Candida albicans ATCC Y0109 after 24 hrs by micro-broth dilution method; settings: ATCC Y0109, 24 h
# Outline: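 Micro-broth dilution per NCCLS M27-A2 on the quality-control standard strain ATCC Y0109, included in each assay. Compounds were dissolved in DMSO, serially diluted in growth medium, inoculated and incubated at 35 °C, with growth read at 24 h. MIC80 is the first well showing roughly 80% growth reduction versus the drug-free well.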
# [6] = system: Candida tropicalis; assay: Antifungal activity against Candida tropicalis by micro-broth dilution method; outline: as §1
# [7] = Antifungal activity against Fonsecaea compacta by micro-broth dilution method; outline: as §2
# [8] = system: Nannizzia gypsea; assay: Antifungal activity against Microsporum gypseum after 7 days by micro-broth dilution method; settings: 168 h; outline: as §2
SMILES,MIC80 [1] [µg/mL],MIC80 [2] [µg/mL],MIC80 [3] [µg/mL],MIC80 [4] [µg/mL],MIC80 [5] [µg/mL],MIC80 [6] [µg/mL],MIC80 [7] [µg/mL],MIC80 [8] [µg/mL]
OC(Cn1cncn1)(Cn1cncn1)c1ccc(F)cc1F [FLUCONAZOLE],1,1,0.25,64,4,1,16,0.25
CCC(C)n1ncn(-c2ccc(N3CCN(c4ccc(OCC5COC(Cn6cncn6)(c6ccc(Cl)cc6Cl)O5)cc4)CC3)cc2)c1=O (configuration not stated) [ITRACONAZOLE],1,0.25,0.0156,1,1,0.25,0.25,0.0156
CC(=O)N1CCN(c2ccc(OCC3COC(Cn4ccnc4)(c4ccc(Cl)cc4Cl)O3)cc2)CC1 (configuration not stated) [KETOCONAZOLE],0.0625,0.0625,0.0625,1,0.0625,0.0625,0.0625,0.0039
C[C@@H](c1ncncc1F)[C@](O)(Cn1cncn1)c1ccc(F)cc1F [VORICONAZOLE],0.0156,1,0.0039,> 64,0.0156,0.25,0.0156,0.0039
